Assay results reported in ChEMBL document CHEMBL4477178, “Biflorin, Isolated from the Flower Buds of Syzygium aromaticum L., Suppresses LPS-Induced Inflammatory Mediators via STAT1 Inactivation in Macrophages and Protects Mice from Endotoxin Shock” (J Nat Prod, 2016).
The source made the active and inactive calls. The rule behind the calls is not given here.

Tests used:
RAW264.7 [1] = experiment: Antiinflammatory activity in mouse RAW264.7 cells assessed as inhibition of LPS-induced IL-6 production at 60 uM preincubated for 1 hr followed by LPS challenge for 24 hrs by ELISA method; format: functional
Procedure, shortened: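 RAW 264.7 cells in DMEM with 10% FBS, plated at 2 × 10^5 cells/mL and incubated overnight. Pretreated with compound (15, 30 or 60 μM) for 1 h, then LPS 10 ng/mL for 24 h. PGE2 measured by competitive colorimetric ELISA, TNF-α and IL-6 by ELISA, in diluted medium. NS-398 3 μM as positive control for PGE2. Mean ± SD, three independent experiments; IC50 given for PGE2.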

RAW264.7 [2] = experiment: Antiinflammatory activity in mouse RAW264.7 cells assessed as inhibition of LPS-induced COX-2 mRNA expression at 60 uM after 2 to 12 hrs by qRT-PCR method; format: functional, cell-based
Procedure, shortened: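 RAW 264.7 stimulated with LPS 10 ng/mL with or without 60 μM for 2, 4, 6 and 12 h. Total RNA (1 μg) reverse-transcribed with MuLV RT and random primer; SYBR green real-time qPCR with gene-specific primers, triplicate Ct normalized to β-actin. Mean ± SD, three independent experiments.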

RAW264.7 [3] = experiment: Antiinflammatory activity in mouse RAW264.7 cells assessed as inhibition of LPS-induced iNOS promoter activity at 60 uM preincubated for 1 hr followed by LPS challenge for 6 to 12 hrs by reporter gene assay; format: functional, cell-based
Procedure, shortened: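 RAW 264.7 transiently cotransfected with promoter-luciferase construct (pGL3-iNOS, pGL3-COX-2 or pTNF-α-luc) plus phRL-TK internal control; 6 h after transfection pretreated 1 h with 60 μM, then LPS 10 ng/mL for 6 or 12 h. Cells washed in cold PBS, lysed, luciferase read. Mean ± SD, three independent experiments.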

RAW264.7 [4] = experiment: Cytotoxicity against mouse RAW264.7 cells assessed as cell viability at 60 uM after 24 hrs by MTT assay in absence of LPS; format: cell-based; details: raw264.7, 24 h
Procedure, shortened: (§1)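 RAW 264.7 seeded at 1 × 10^5 cells/mL, grown overnight, exposed 24 h with or without LPS; MTT (5 mg/mL stock in PBS) added 4 h at 37 °C, formazan dissolved in DMSO, absorbance at 540 nm.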

Mus musculus [5] = experiment: In vivo inhibition of LPS-induced STAT1 phosphorylation at Y701 in C57BL/6 mouse liver at 10 mg/kg, ip pretreated for 1 hr followed by LPS challenge for 6 hrs by Western blot analysis; format: functional, organism-based
Procedure, shortened: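 Male C57BL/6 mice given 10 mg/kg i.p. or vehicle 1 h before LPS (Salmonella enterica, 25 mg/kg i.p.); liver collected 6 h after LPS, frozen at −80 °C. Liver mRNA by SYBR qRT-PCR normalized to β-actin; protein by Western blot for p-STAT1 (Y701, S727). Eight mice per group; mean ± SD.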

Rattus norvegicus [6] = experiment: Antiinflammatory activity in Sprague-Dawley rat assessed as reduction in carrageenan induced paw edema at 10 mg/kg, ip administered 1 hr before carrageenan challenge measured at 3 hrs post challenge relative to control; format: functional
Procedure, shortened: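 SD rats given compound i.p. (5, 10 or 15 mg/kg) 1 h before subplantar injection of 1% carrageenan in saline (0.1 mL) into the right hind paw. Paw volume measured by plethysmometer at 1, 3 and 5 h. Edema compared with the carrageenan-only group; seven rats per group.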

Mus musculus [7] = experiment: Protection against LPS-induced mortality in C57BL/6 mouse assessed as lethality level at 5 to 10 mg/kg, ip pretreated for 1 hr followed by LPS challenge measured every 12 hrs for 96 hrs post challenge; format: functional
Procedure, shortened: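 Male C57BL/6 mice (6 weeks) given compound i.p. (5 or 10 mg/kg) or vehicle 1 h before i.p. LPS (Salmonella enterica, 25 mg/kg). Water only for 12 h beforehand. Survival checked every 12 h for 96 h; n = 5 per group.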

RAW264.7 [8] = experiment: Cytotoxicity against mouse RAW264.7 cells assessed as cell viability at 60 uM after 24 hrs by MTT assay in presence of LPS; format: cell-based; details: raw264.7, 24 h; procedure, shortened: as §1
Rattus norvegicus [9] = experiment: Antiinflammatory activity in Sprague-Dawley rat assessed as inhibition of croton oil-induced inflammatory cell infiltration at 10 mg/kg, ip administered 1 hr before croton oil challenge measured after 3 hrs by hematoxylin and eosin staining based assay; format: functional, organism-based
Procedure, shortened: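 SD male rats dosed i.p. (10 mg/kg) 1 h before topical croton oil (5% in acetone) on inner right ear; left ear got acetone only. At 3 h rats sacrificed, 6 mm ear punches taken, fixed in 4% paraformaldehyde overnight, paraffin-embedded, H&E-stained for edema and inflammatory cell infiltrate; seven animals per group.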

Rattus norvegicus [10] = experiment: Antiinflammatory activity in Sprague-Dawley rat assessed as inhibition of croton oil-induced ear edema at 10 mg/kg, ip administered 1 hr before croton oil challenge measured after 3 hrs post challenge relative to control; format: functional
Procedure, shortened: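 Male SD rats given compound i.p. (5, 10 or 15 mg/kg) 1 h before topical croton oil (5% in 100 μL acetone) on the inner right ear; the left ear received acetone alone. After 3 h, rats were killed and 6 mm ear punches were taken and measured for thickness. Inhibition calculated relative to the croton-oil-only group; seven rats per group.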

RAW264.7 [11] = experiment: Cytotoxicity against mouse RAW264.7 cells assessed as decrease in cell viability after 24 hrs by MTT assay; format: cell-based; details: RAW264.7, 24 h
Procedure, shortened: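 RAW 264.7 cells seeded at 1 × 10^5 cells/mL in DMEM with 10% FBS and incubated overnight. Exposed to compound (0−400 μM) for 24 h, with or without LPS. MTT added for 4 h at 37 °C, formazan dissolved in DMSO, absorbance read at 540 nm; IC50 derived.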

RAW264.7 [12] = experiment: Antiinflammatory activity in mouse RAW264.7 cells assessed as inhibition of LPS-induced nitric oxide production preincubated for 1 hr followed by LPS challenge for 24 hrs by Griess assay; format: functional, cell-based
Procedure, shortened: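 RAW 264.7 cells plated at 2 × 10^5 cells/mL and incubated overnight. Compound given at 15, 30 or 60 μM for 1 h, then LPS 10 ng/mL for 24 h. Nitrite in the medium measured by Griess reagent (10 min, room temperature, A540) against a NaNO2 standard. L-NIL 20 μM as positive control; IC50 derived; three independent experiments.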

[13] = Cytotoxicity against C57BL/6 mouse peritoneal macrophages assessed as cell viability at 60 uM after 24 hrs by MTT assay; format: cell-based, Peritoneal macrophage; details: read-out: Activity
Procedure, shortened: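 Peritoneal macrophages from thioglycolate-elicited C57BL/6 male mice (harvested by lavage after 4 days, cultured in DMEM/10% FBS) exposed 24 h up to 60 μM; viability by MTT assay.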

RAW264.7 [14] = experiment: Antiinflammatory activity in mouse RAW264.7 cell lysate assessed as inhibition of LPS-induced iNOS expression preincubated for 1 hr followed by LPS challenge for 24 hrs by Western blot analysis; format: functional, cell-based
Procedure, shortened: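 RAW 264.7 (DMEM, 10% FBS, 37 °C, 5% CO2) pretreated 1 h at 15, 30 or 60 μM, then LPS 10 ng/mL for 24 h. Lysates run on 10–12% SDS-PAGE, blotted to PVDF, probed with iNOS or COX-2 antibody (1:1000, overnight 4 °C), HRP secondary, ECL; densitometry vs β-actin. Mean ± SD of three independent experiments.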

Compound: Cc1cc(=O)c2c(O)c([C@@H]3O[C@H](CO)[C@@H](O)[C@H](O)[C@H]3O)c(O)cc2o1 [BIFLORIN]
- inhibition at 60 µM (RAW264.7 [1]): 51.3%
- inhibition (RAW264.7 [2]): Active
- inhibition (RAW264.7 [3]): Active
- Activity (RAW264.7 [4]): Non-Toxic
- inhibition (Mus musculus [5]): Active
- inhibition in vivo at 10 mg/kg (Rattus norvegicus [6]): 48%
- mortality (Mus musculus [7]): 40 - 60%
- Activity (RAW264.7 [8]): Non-Toxic
- inhibition (Rattus norvegicus [9]): Active
- inhibition in vivo at 10 mg/kg (Rattus norvegicus [10]): 44.5%
- IC50 (RAW264.7 [11]): 140 µM
- IC50 (RAW264.7 [12]): 51.7 µM
- viability at 24 h, 60 µM [13]: 90.4%
- inhibition (RAW264.7 [14]): Dose-dependent effect
